Assay [1] relates to Escherichia coli. The assay is described as follows: Antibacterial activity against 5 x 10^5 CFU/ml CMY-30 producing Escherichia coli MC4100 harboring plasmid AC-cmy30 by microdilution method. The assay is classed as functional. The essentials: (§1)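 Broth microdilution MIC in Mueller-Hinton broth with an inoculum of 5 × 10^5 CFU/ml. Isogenic E. coli MC4100 strains (vector control or carrying CMY-2 or CMY-30) were tested in parallel.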
(In general: Dilution methods test growth across graded concentrations, often in twofold steps.)

Assay [2] has as its system Escherichia coli. The assay is described as follows: Antibacterial activity against 5 x 10^5 CFU/ml CMY-2 producing Escherichia coli MC4100 harboring plasmid AC-cmy2 by microdilution method. The assay is classed as functional. The essentials: as §1
Assay [3] has as its system Escherichia coli. The assay is described as follows: Antibacterial activity against 5 x 10^5 CFU/ml CMY-30 producing Escherichia coli MC4100 harboring plasmid AC-cmy30 by microdilution method in presence of 2 ug/ml clavulanic acid. The assay is classed as functional. The essentials: (§2)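 Broth microdilution MIC in Mueller-Hinton broth with an inoculum of 5 × 10^5 CFU/ml. Clavulanic acid was held at a fixed 2 μg/ml. Isogenic E. coli MC4100 strains (vector control or carrying CMY-2 or CMY-30) were tested in parallel.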

Assay [4] relates to Escherichia coli. The assay can be described thus: Antibacterial activity against 5 x 10^5 CFU/ml Escherichia coli MC4100 harboring plasmid ACYC184 by microdilution method. The assay is classed as functional. The essentials: as §1
The test system of assay [5] is Escherichia coli. The assay can be described thus: Antibacterial activity against 5 x 10^5 CFU/ml CMY-2 producing Escherichia coli MC4100 harboring plasmid AC-cmy2 by microdilution method in presence of 2 ug/ml clavulanic acid. The assay is classed as functional. The essentials: as §2
Assay [6] deals with Escherichia coli. The assay can be described thus: Antibacterial activity against 5 x 10^5 CFU/ml Escherichia coli MC4100 harboring plasmid ACYC184 by microdilution method in presence of 2 ug/ml clavulanic acid. The assay is classed as functional. The essentials: as §2
Assay [7] in a line: Inhibition of Escherichia coli MC4100 Beta-Lactamase CMY-30 using cephalothin as reporter substrate.
A short description of assay [8]: (§3) Inhibition of Escherichia coli MC4100 Beta-Lactamase CMY-2 using cephalothin as reporter substrate.
Assay [9] relates to Escherichia coli. The assay can be described thus: Activity of Escherichia coli MC4100 Beta-Lactamase CMY-30 harboring Val211?Gly211 mutation. The essentials:
(§4)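 Enzyme source was E. coli MC4100 carrying high-copy plasmids pB-cmy30 or pB-cmy2. Enzyme was released by sonication in 20 mM Tris, pH 7.4, then purified by Q- and S-Sepharose ion exchange to >95% purity by SDS-PAGE. Values are means of four independent measurements. For some β-lactams, Km was obtained as Ki using cephalothin as reporter substrate.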

Assay [10] relates to Escherichia coli. The assay can be described thus: Ratio of Kcat to Km for Escherichia coli MC4100 Beta-Lactamase CMY-30 harboring Val211?Gly211 mutation. The essentials: as §4
For assay [11], the system named is Escherichia coli. The assay can be described thus: Ratio of Kcat to Km for Escherichia coli MC4100 Beta-Lactamase CMY-2. The essentials: (§5)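 CMY-2 purified from E. coli MC4100 carrying high-copy plasmid pB-cmy2. Cells in 20 mM Tris pH 7.4 sonicated, then Q- and S-Sepharose ion exchange, >95% pure by SDS-PAGE. Kinetic constants are means of four independent measurements. For some β-lactams Km was determined as Ki with cephalothin as reporter substrate.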

The test system of assay [12] is Escherichia coli. The assay can be described thus: Activity of Escherichia coli MC4100 Beta-Lactamase CMY-2. The essentials:
as §5

The test system of assay [13] is Escherichia coli. The description is as §3.
Assay [14] concerns Escherichia coli. The assay can be described thus: Inhibition of Escherichia coli DH5alpha beta-lactamase CMY-2 assessed as aztreonam hydrolysis. The essentials: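 Agar bioassay on MH agar seeded with E. coli DH5α indicator (10^5 CFU/ml), with 30 μg aztreonam disks. Purified cephalosporinase (700 ng in 10 μl phosphate buffer) was applied near each disk. Plates were incubated 18 h at 35°C and read for distortion of the inhibition zone against control disks.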

Assay [15] relates to Escherichia coli. The assay is described as follows: Antibacterial activity against 5 x 10^5 CFU/ml Escherichia coli MC4100 harboring plasmid ACYC184 by microdilution method in presence of 4 ug/ml Tazobactam. The assay is classed as functional. Summed up:
(§6)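 Broth microdilution MICs in Mueller-Hinton broth, inoculum 5 × 10^5 CFU/ml. Isogenic E. coli MC4100 strains carrying CMY-30, CMY-2 or no CMY gene were tested in parallel. Tazobactam was held at a fixed 4 μg/ml.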

The subject of assay [16] is Escherichia coli. The assay is described as follows: Antibacterial activity against 5 x 10^5 CFU/ml CMY-2 producing Escherichia coli MC4100 harboring plasmid AC-cmy2 by microdilution method in presence of 4 ug/ml Tazobactam. The assay is classed as functional. The essentials: as §6
For assay [17], the system named is Escherichia coli. The assay is described as follows: Antibacterial activity against 5 x 10^5 CFU/ml CMY-30 producing Escherichia coli MC4100 harboring plasmid AC-cmy30 by microdilution method in presence of 4 ug/ml Tazobactam. The assay is classed as functional. Summed up:
as §6

Converted amounts (≈) assume the structure as drawn. The source made the active and inactive calls. No cut-off for these calls is given here.

One may read the MIC as the least concentration at which growth counts as inhibited. The term Ki denotes the equilibrium dissociation constant of an inhibitor or competing ligand from its target. Read a high Ki as lower affinity. Broadly, the kcat is the maximal rate divided by the concentration of active sites. The kcat/Km is the turnover number divided by the Michaelis constant. Broadly, the Km is the substrate concentration at which the rate is half of its maximum.

For the molecule `CO/N=C(\C(=O)N[C@@H]1C(=O)N2C(C(=O)[O-])=C(C[N+]3(C)CCCC3)CS[C@H]12)c1csc(N)n1`, the MIC in the assay on Escherichia coli [1] and against Escherichia coli [2] was 0.25 µg/mL (≈ 0.52 µM) each time.

Take `CC1(C)S[C@@H]2[C@H](NC(=O)[C@H](C(=O)O)c3ccsc3)C(=O)N2[C@H]1C(=O)O` [TICARCILLIN]: the MIC in the assay on Escherichia coli [3] was greater than 512 µg/mL; in the assay on Escherichia coli [4], 2 µg/mL (≈ 5.2 µM); in the assay on Escherichia coli [5], greater than 512 µg/mL; with Escherichia coli [1], greater than 512 µg/mL; against Escherichia coli [2] it was greater than 512 µg/mL; in the assay with Escherichia coli [6], 1 µg/mL.

On to `C[C@]1(/C=C\C#N)[C@H](C(=O)O)N2C(=O)C[C@H]2S1(=O)=O`, for which the figures for the Ki in [7] and in [8] were 200 nM and 100 nM, respectively.

On to `CC1(C)S[C@@H]2[C@H](NC(=O)Cc3ccccc3)C(=O)N2[C@H]1C(=O)O` [PENICILLIN G], for which the catalytic constant (kcat) is 23 s⁻¹ in the assay with Escherichia coli [9] and 24 s⁻¹ in the assay with Escherichia coli [12]. In addition, in [7], the inhibitory constant (Ki) amounted to 600 nM. Besides, the catalytic efficiency (kcat/Km) is 38 µM⁻¹ s⁻¹ in the assay on Escherichia coli [10] and 40 µM⁻¹ s⁻¹ in the assay on Escherichia coli [11]. For the same molecule, the Km in the assay on Escherichia coli [13] is 0.6 µM.

On to `Cc1onc(-c2ccccc2Cl)c1C(=O)N[C@@H]1C(=O)N2[C@@H]1SC(C)(C)[C@@H]2C(=O)O` [CLOXACILLIN], for which the inhibition constant (Ki) in assay [7] worked out at 2.3 nM; in [8], 0.2 nM.

As for `CO/N=C(\C(=O)N[C@@H]1C(=O)N2C(C(=O)O)=C(COC(N)=O)CS[C@H]12)c1ccco1` [CEFUROXIME], the values for the minimal inhibitory concentration (MIC) in the assay on Escherichia coli [4], in the assay on Escherichia coli [1] and against Escherichia coli [2] were 2 µg/mL (≈ 4.71 µM), greater than 512 µg/mL and greater than 512 µg/mL, respectively.

As to `N[C@@H](C(=O)N[C@@H]1C(=O)N2C(C(=O)O)=C(Cl)CS[C@H]12)c1ccccc1` [CEFACLOR ANHYDROUS], the minimum inhibitory concentration (MIC) is 2 µg/mL (≈ 5.44 µM) against Escherichia coli [4], greater than 512 µg/mL against Escherichia coli [1] and greater than 512 µg/mL with Escherichia coli [2].

As to `CC(=O)OCC1=C(C(=O)O)N2C(=O)[C@@H](NC(=O)Cc3cccs3)[C@H]2SC1` [CEPHALOTHIN], the Km with Escherichia coli [9] was 26 µM; in the assay on Escherichia coli [12], 17 µM. In addition, the kcat amounted to 256 s⁻¹ in the assay with Escherichia coli [9] and 267 s⁻¹ in the assay with Escherichia coli [12]. For the same molecule, the minimum inhibitory concentration (MIC) with Escherichia coli [4] was 2 µg/mL (≈ 5.04 µM); against Escherichia coli [1], greater than 512 µg/mL; against Escherichia coli [2], greater than 512 µg/mL. For the same molecule, the kcat/Km was determined as 10 µM⁻¹ s⁻¹ with Escherichia coli [10] and 16 µM⁻¹ s⁻¹ with Escherichia coli [11].

In the case of `C[C@]1(Cn2ccnn2)[C@H](C(=O)O)N2C(=O)C[C@H]2S1(=O)=O` [TAZOBACTAM], the values for the Ki in [7] and in assay [8] were greater than 1000 nM and 800 nM, respectively.

Regarding `CC(C)(O/N=C(\C(=O)N[C@@H]1C(=O)N2C(C(=O)[O-])=C(C[n+]3ccccc3)CS[C@H]12)c1csc(N)n1)C(=O)O` [CEFTAZIDIME], the catalytic constant (kcat) in the assay with Escherichia coli [9] is 0.4 s⁻¹; in the assay with Escherichia coli [12], 0.01 s⁻¹. In addition, the MIC against Escherichia coli [4] is 0.25 µg/mL (≈ 0.457 µM); against Escherichia coli [1], greater than 512 µg/mL; against Escherichia coli [2], 128 µg/mL (≈ 234 µM). The Ki in assay [7] stood at 140 nM; in assay [8], 20 nM. The kcat/Km turned out to be 2.9 µM⁻¹ s⁻¹ in the assay on Escherichia coli [10] and 0.5 µM⁻¹ s⁻¹ in the assay on Escherichia coli [11].

On to `C[C@H]1[C@H](NC(=O)/C(=N\OC(C)(C)C(=O)O)c2csc(N)n2)C(=O)N1S(=O)(=O)O` [AZTREONAM], for which the inhibition constant (Ki) in [7] was 17 nM; in assay [8] it was 2.1 nM. Also, the MIC against Escherichia coli [1] amounted to 128 µg/mL (≈ 294 µM); in the assay with Escherichia coli [2] it was 16 µg/mL (≈ 36.7 µM). For the same molecule, the result in the assay on Escherichia coli [14] was Active.

For `CCN1CCN(C(=O)N[C@@H](C(=O)N[C@@H]2C(=O)N3[C@@H]2SC(C)(C)[C@@H]3C(=O)O)c2ccccc2)C(=O)C1=O` [PIPERACILLIN], the minimum inhibitory concentration (MIC) in the assay on Escherichia coli [15] turned out to be 0.5 µg/mL; against Escherichia coli [4], 0.5 µg/mL (≈ 0.966 µM); against Escherichia coli [1], 64 µg/mL (≈ 124 µM); against Escherichia coli [2], 128 µg/mL (≈ 247 µM); with Escherichia coli [16] it was 16 µg/mL; in the assay on Escherichia coli [17], 16 µg/mL.

Turning to `CC1(C)S[C@@H]2[C@H](NC(=O)[C@H](N)c3ccc(O)cc3)C(=O)N2[C@H]1C(=O)O` [AMOXICILLIN], the MIC in the assay with Escherichia coli [3] is greater than 512 µg/mL; with Escherichia coli [4], 4 µg/mL (≈ 10.9 µM); in the assay with Escherichia coli [5] it was greater than 512 µg/mL; against Escherichia coli [1] it was greater than 512 µg/mL; in the assay on Escherichia coli [2], greater than 512 µg/mL; with Escherichia coli [6] it was 4 µg/mL.

`CO/N=C(\C(=O)N[C@@H]1C(=O)N2C(C(=O)O)=C(COC(C)=O)CS[C@H]12)c1csc(N)n1` [CEFOTAXIME]: the kcat with Escherichia coli [9] is 1.7 s⁻¹; with Escherichia coli [12], less than 0.01 s⁻¹. Moreover, the MIC amounted to 0.12 µg/mL (≈ 0.263 µM) in the assay with Escherichia coli [4], 256 µg/mL (≈ 562 µM) in the assay with Escherichia coli [1] and 16 µg/mL (≈ 35.1 µM) in the assay on Escherichia coli [2]. Further, the Ki in assay [7] was determined as 300 nM; in assay [8] it was 5 nM. The specificity constant (kcat/Km) is 5.7 µM⁻¹ s⁻¹ with Escherichia coli [10] and less than 2 µM⁻¹ s⁻¹ in the assay on Escherichia coli [11].

As for `CO[C@@]1(NC(=O)Cc2cccs2)C(=O)N2C(C(=O)O)=C(COC(N)=O)CS[C@@H]21` [CEFOXITIN], the turnover number (kcat) in the assay on Escherichia coli [9] amounted to 0.28 s⁻¹; in the assay with Escherichia coli [12], 0.35 s⁻¹. Moreover, the minimal inhibitory concentration (MIC) was 2 µg/mL (≈ 4.68 µM) with Escherichia coli [4], greater than 512 µg/mL with Escherichia coli [1] and greater than 512 µg/mL in the assay with Escherichia coli [2]. For the same molecule, the Ki amounted to 170 nM in [7] and 150 nM in assay [8]. The results for the kcat/Km in the assay on Escherichia coli [10] and in the assay with Escherichia coli [11] were 1.6 µM⁻¹ s⁻¹ and 2.3 µM⁻¹ s⁻¹, respectively.
